Data taken from ChEMBL document CHEMBL5620404, “New 4-(N-cinnamoylbutyl)aminoacridines as potential multi-stage antiplasmodial leads” (Eur J Med Chem, 2023).
pIC50: −log10 of the molar value. Calls of active or inactive are those of the source. The rule behind the calls is not given here.

Assays:
Plasmodium berghei [1] = experiment: Antiplasmodial activity against firefly luciferase expressing liver stage Plasmodium berghei infected in human Huh-7 cells assessed as reduction in parasite growth at 1 to 10 uM measured after 48 hrs post infection by […] luminescence assay; format: functional, organism-based; conditions: dose 1-10 µM
How it was run: (§1)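 Huh7 cells in supplemented RPMI 1640 seeded the day before; ~1 h before infection, medium switched to infection medium with gentamicin, amphotericin B and compound. Cells then infected with PbGFP-Luccon sporozoites from Anopheles stephensi salivary glands. At 48 h, parasite load read as luciferase luminescence in lysates, normalized to 0.01% DMSO control; IC50 by nonlinear regression.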

Plasmodium falciparum [2] = experiment: Antiplasmodial activity against Plasmodium falciparum NF54-gexp02-Tom gametocytes infected in human erythrocyte at 5 uM by giemsa staining based light microscopy analysis relative to control; format: functional
Plasmodium berghei [3] = experiment: Antiplasmodial activity against firefly luciferase expressing liver stage Plasmodium berghei infected in human Huh-7 cells assessed as reduction in parasite growth measured after 48 hrs post infection by […] luminescence assay; format: functional, organism-based; conditions: Huh-7, 48 h; how it was run: as §1
Plasmodium falciparum [4] = experiment: Antiplasmodial activity against Plasmodium falciparum NF54-gexp02-Tom gametocytes infected in human erythrocyte by giemsa staining based light microscopy analysis; format: functional, organism-based
How it was run: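 NF54-gexp02-Tom line (tdTomato under early gametocyte promoter) grown in group B human erythrocytes, 3% hematocrit, RPMI with 10% human plasma and 2 mM choline chloride, 37 °C, 5% O2/5% CO2/90% N2. Sexual conversion induced by choline removal plus sorbitol synchronization; compounds 0.0048–100 μM present throughout.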

Plasmodium falciparum [5] = experiment: Antiplasmodial activity against blood stage chloroquine-sensitive Plasmodium falciparum 3D7 infected in human erythrocyte incubated for 48 hrs by Syto11 staining based flow cytometry analysis; format: functional, organism-based; conditions: 3D7, Erythrocyte
How it was run: (§2)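 3D7 asexual parasites grown in group B erythrocytes, 3% hematocrit, RPMI with 0.5% Albumax II and 2 mM L-glutamine, 37 °C, 5% O2/5% CO2/90% N2. Rings synchronized by 5% sorbitol, then exposed 48 h to compounds (0.0000256–10 μM). Syto11 nuclear stain and flow cytometry (488 nm excitation, 530/30 emission). Inhibition scaled to untreated (0%) and chloroquine-treated (100%) cultures; IC50 by sigmoidal fit.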

Huh-7 = experiment: Cytotoxicity against human Huh-7 cells assessed as reduction in cell confluency at 10 uM measured after 48 hrs by Alamar blue staining based analysis relative to control; format: functional; parameters: scale not given: the % may be the effect or the level left
Plasmodium falciparum [6] = experiment: Antiplasmodial activity against blood stage chloroquine-sensitive Plasmodium falciparum 3D7 infected in human erythrocyte; format: functional, organism-based; conditions: 3D7, Erythrocyte; how it was run: as §2
Plasmodium berghei [7] = experiment: Antiplasmodial activity against firefly luciferase expressing liver stage Plasmodium berghei infected in human Huh-7 cells measured after 48 hrs post infection by […] luminescence assay; format: functional, organism-based; conditions: Huh-7, 48 h; how it was run: as §1

For COc1cc(NCCCCNC(=O)/C=C/c2ccc(C(F)(F)F)cc2)c2nc3cc(Cl)ccc3cc2c1, the Activity (Plasmodium berghei [1]) was “Active” and the Activity (Plasmodium falciparum [2]) was 15%.

COc1cc(NCCCCNC(=O)/C=C/c2ccc(N(C)C)cc2)c2nc3cc(Cl)ccc3cc2c1 was tested, and the Activity (Plasmodium berghei [1]) was “Active” and the Activity (Plasmodium falciparum [2]) was 15%.

For COc1ccc(/C=C/C(=O)NCCCCNc2cc(OC)cc3cc4ccc(Cl)cc4nc23)cc1, the pIC50 (Plasmodium berghei [3]) was 5.93, the pIC50 (Plasmodium falciparum [4]) was 6.28 and the Activity (Plasmodium berghei [1]) was “Active”. For the same molecule, the pIC50 (Plasmodium falciparum [5]) was 4.99, the Activity (Huh-7) was roughly 75% and the Activity (Plasmodium falciparum [2]) was greater than 40%.

In the case of COc1cc(NCCCCNC(=O)/C=C/c2ccc([N+](=O)[O-])cc2)c2nc3cc(Cl)ccc3cc2c1, the pIC50 (Plasmodium berghei [3]) was 5.92, the pIC50 (Plasmodium falciparum [4]) was 4.79 and the Activity (Plasmodium berghei [1]) was “Active”. It also gave a pIC50 (Plasmodium falciparum [5]) of 5.42, an Activity (Huh-7) of roughly 75% and an Activity (Plasmodium falciparum [2]) greater than 40%.

With COc1cc(NCCCCNC(=O)/C=C/c2ccc(F)cc2)c2nc3cc(Cl)ccc3cc2c1 the pIC50 (Plasmodium berghei [3]) was 6.05, the Activity (Plasmodium berghei [1]) was “Active” and the pIC50 (Plasmodium falciparum [5]) was 5.23. It also gave an Activity (Huh-7) of roughly 75% and an Activity (Plasmodium falciparum [2]) of 15%.

COc1cc(NCCCCNC(=O)/C=C/c2ccc(Cl)cc2)c2nc3cc(Cl)ccc3cc2c1 was tested, and the pIC50 (Plasmodium berghei [3]) was 6.00, the Activity (Plasmodium berghei [1]) was “Active” and the Activity (Huh-7) was roughly 75%. For the same molecule, the Activity (Plasmodium falciparum [2]) was 15%.

With COc1cc(NCCCCNC(=O)/C=C/c2ccc(Br)cc2)c2nc3cc(Cl)ccc3cc2c1 the Activity (Plasmodium berghei [1]) was “Active” and the Activity (Plasmodium falciparum [2]) was 15%.

In the case of COc1cc(NCCCCNC(=O)/C=C/c2ccccc2)c2nc3cc(Cl)ccc3cc2c1, the pIC50 (Plasmodium berghei [3]) was 6.30, the pIC50 (Plasmodium falciparum [4]) was 5.18 and the Activity (Plasmodium berghei [1]) was “Active”. The pIC50 (Plasmodium falciparum [5]) was less than 4.15, the Activity (Huh-7) was roughly 75% and the Activity (Plasmodium falciparum [2]) was greater than 40%.

With COc1cc(NCCCCNC(=O)/C=C/c2ccc(C)cc2)c2nc3cc(Cl)ccc3cc2c1 the pIC50 (Plasmodium falciparum [4]) was 6.20, the Activity (Plasmodium berghei [1]) was “Active” and the pIC50 (Plasmodium falciparum [5]) was 4.97. The Activity (Plasmodium falciparum [2]) was greater than 40%.

COc1cc(NCCCCNC(=O)/C=C/c2ccc(C(C)C)cc2)c2nc3cc(Cl)ccc3cc2c1 was tested, and the pIC50 (Plasmodium berghei [3]) was 6.89 and the Activity (Plasmodium berghei [1]) was “Active”.

COc1cc(NC(C)CCCN)c2ncccc2c1 (stereo not given) [PRIMAQUINE] gave a pIC50 (Plasmodium berghei [3]) of 4.91.

COc1cc(NCCCCN)c2nc3cc(Cl)ccc3cc2c1 showed a pIC50 (Plasmodium falciparum [6]) of 5.25 and a pIC50 (Plasmodium berghei [7]) of 5.65.

COc1cc(NCCCCNC(=O)/C=C/c2cccc(F)c2)c2nc3cc(Cl)ccc3cc2c1 was tested, and the pIC50 (Plasmodium berghei [3]) was 6.25, the pIC50 (Plasmodium falciparum [4]) was 6.85 and the Activity (Plasmodium berghei [1]) was “Active”. For the same molecule, the pIC50 (Plasmodium falciparum [5]) was 5.36, the Activity (Huh-7) was roughly 75% and the Activity (Plasmodium falciparum [2]) was greater than 40%.

With COc1cc(NCCCCNC(=O)/C=C/c2ccc(OC)c(OC)c2)c2nc3cc(Cl)ccc3cc2c1 the Activity (Plasmodium berghei [1]) was “Active” and the Activity (Plasmodium falciparum [2]) was 15%.
